Results taken from ChEMBL document CHEMBL1781949, “Veraguamides A-G, cyclic hexadepsipeptides from a dolastatin 16-producing cyanobacterium Symploca cf. hydnoides from Guam” (J Nat Prod, 2011).
Numbered stars: 1 amine (or outer) side, 2 acyl side, 3 side chain; on linkers, the order of the positions; unused ones are H or OH. Square brackets hold non-standard residues; d marks the D form. Peptide text beside a SMILES is read from it. X1 = CC(Cc1ccccc1)C(N[*:1])C(=O)[*:2]; X2 = CC(C)C(N[*:1])C(C)C(=O)[*:2]; dNMeV = CN[C@@H](C(=O)O)C(C)C; dHiv = CC(C)[C@@H](O)C(=O)O; Lac = C[C@H](O)C(=O)O

How the values were obtained:
HeLa = assay: Cytotoxicity against human HeLa cells after 48 hrs by MTT assay; format: functional, cell-based
Procedure, shortened: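 HeLa cervical carcinoma cells grown in DMEM with 10% FBS at 37 °C and 5% CO2. Cells seeded at 3,000 per well and dosed at varying concentrations 24 h later. Paclitaxel positive control and DMSO solvent control. Incubated 48 h more before MTT measurement of viability. IC50 fitted from duplicate experiments.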

HT-29 = assay: Cytotoxicity against human HT-29 cells after 48 hrs by MTT assay; format: functional, cell-based; settings: HT-29, 48 h
Procedure, shortened: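 HT29 colorectal adenocarcinoma cells grown in DMEM with 10% FBS at 37 °C and 5% CO2. Cells seeded at 12,500 per well and treated with a range of concentrations 24 h after seeding. Paclitaxel positive control and DMSO solvent control. 48 h exposure, then MTT read-out. IC50 fitted from duplicate experiments.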

## C#CCCC[C@H]1OC(=O)[C@H](C(C)C)N(C)C(=O)[C@@H]2CCCN2C(=O)[C@H](Cc2ccccc2)OC(=O)[C@H](C(C)C)N(C)C(=O)[C@H](C(C)C)NC(=O)[C@H]1C [VERAGUAMIDE F]
HeLa
  IC50: 49 µM

## C#CCCC[C@H]1OC(=O)[C@H](C(C)C)N(C)C(=O)[C@@H]2CCCN2C(=O)[C@H]([C@@H](C)CC)OC(=O)[C@H](C(C)C)N(C)C(=O)[C@H](C(C)C)NC(=O)[C@H]1C [VERAGUAMIDE C]
HeLa
  IC50: 6.1 µM

## CC(=O)O[C@H]1C(=O)[C@@]2(C)[C@H]([C@H](OC(=O)c3ccccc3)[C@]3(O)C[C@H](OC(=O)[C@H](O)[C@@H](NC(=O)c4ccccc4)c4ccccc4)C(C)=C1C3(C)C)[C@]1(OC(C)=O)CO[C@@H]1C[C@@H]2O [PACLITAXEL]
HeLa
  IC50: 0.0026 µM
HT-29
  IC50: 0.003 µM

## CC(C)C1NC(=O)[C@@H]2CCCN2C(=O)C(C(C)Cc2ccccc2)NC(=O)[C@@H]2CCCN2C(=O)[C@@H](C(C)C)N(C)C(=O)[C@@H](C(C)C)OC(=O)[C@@H]2CCCN2C(=O)[C@H](C)OC(=O)C1C (stereo partly specified) [DOLASTATIN 16] (cyclo([Lac]P[dHiv][dNMeV]P[X1]P[X2]))
HeLa
  IC50: 58 µM
HT-29
  IC50: 78 µM
